Drawing on ChEMBL document CHEMBL2169799, “Synthesis and characterization of a novel prostate cancer-targeted phosphatidylinositol-3-kinase inhibitor prodrug” (J Med Chem, 2012), this text covers inhibition, Drug metabolism and Activity for 2 compounds.

The source made the active and inactive calls. The calls are words filed in the database; no cut-off is given here. *1 amine or outer side, *2 acyl side, *3 side chain or, on linkers, in order; H or OH if unused. Where a SMILES comes first, the peptide text is derived from it. The star is where a group is joined. X1 = O=c1cc(N2CCOCC2)oc2c(-c3ccc(CO*)cc3)cccc12; Morpholide = C1CN(*)CCO1; CO = O=C([*:1])[*:2]

Series [1] relates to C4-2. Briefly: Inhibition of PI3 kinase in human C4-2 cells assessed as reduction of p-Akt T308 level after 30 mins by Western blotting. In kind it is cell-based. A general note: Immunoblotting shows a protein as a band on a membrane.
Series [2] deals with BT-549. Briefly: Inhibition of PI3 kinase in human BT549 cells assessed as complete reduction of p-Akt T308 level at 30 µM after 30 mins by Western blotting. It counts as cell-based.
Series [3] concerns C4-2. Briefly: Inhibition of PI3 kinase in human C4-2 cells assessed as complete reduction of p-Akt T308 level at 30 µM after 30 mins by Western blotting. It counts as cell-based.
In series [4] the test system is BT-549. Kind of series: Inhibition of PI3 kinase in human BT549 cells assessed as reduction of p-Akt T308 level after 30 mins by Western blotting. It counts as cell-based.
The subject of series [5] is C4-2. Kind of series: Inhibition of PI3 kinase in human C4-2 cells assessed as reduction of p-Akt T308 level after 3 hrs by Western blotting. In kind it is cell-based.
The test system of series [6] is C4-2. Briefly: Inhibition of PI3 kinase in human C4-2 cells assessed as reduction of p-Akt T308 level at 30 uM by Western blotting. In kind it is cell-based. The note with it: TDE = time-dependent effect.
Series [7] is described as follows: Prodrug activation in medium conditioned with human C4-2 cells assessed as concentration of 4-(2-morpholino-4-oxo-4H-chromen-8-yl) benzyl-2-amino-4-methylpentanoate at 30 uM from 30 mins to 6 hrs by LC-ESI-MS analysis. The note with it: c4-2, 30 µM. In kind it is cell-based. Put shortly:
(§1)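 Serum-free C4-2 or BT-549 cultures given compound, PBS control; media sampled at 30 min, 3 and 6 h. Released drug quantified by C18 UHPLC (water/methanol, 0.1% formic acid gradient) with positive ESI high-resolution Orbitrap MS at mass 496.2569, against standard curve; means ± SEM, n=3.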

The subject of another series is LNCaP. Briefly: Inhibition of PI3 kinase in human LNCaP cells assessed as reduction of p-Akt T308 level after 3 hrs by Western blotting. In kind it is cell-based. The method, boiled down: (§2)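 Cells at ~80% confluence (48 h after seeding 4×10^5 per 6 cm dish), kept serum-free (LNCaP in T-Medium with 2.5% FBS; U-87 MG in DMEM) and dosed over a concentration range for 3 h, PBS control; p-Akt T308 by Western blot, three independent experiments.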

Series [8] relates to BT-549. Kind of series: Inhibition of PI3 kinase in human BT549 cells exposed to BT549 cells conditioned medium pre-incubated with compound for 6 hrs assessed as reduction of p-Akt T308 level by Western blotting. It counts as cell-based. The method, boiled down: (§3)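 Compound incubated 6 h at 37 °C, 5% CO2 in serum-free medium on C4-2 or BT-549 cells; medium then transferred to BT-549 cells for 3 h, PBS control; p-Akt T308 by Western blot.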

The test system of series [9] is LNCaP C4-2. Kind of series: Induction of apoptosis in human C4-2 cells expressing Luc-BAD assessed as increase in caspase activity at 3 to 50 uM after 6 hrs by Caspase 3 assay. In kind it is functional, cell-based. Put shortly:
(§4)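 C4-2LucBAD cells seeded 4×10^5 per 6 cm dish, grown 48 h in RPMI 1640/10% FBS to ~80% confluence, then serum-free 18 h; treated 6 h (DMSO control). Caspase 3 fluorescence read every 15 min for 1 h, arbitrary units, means ± SEM, n=2; cleaved PARP (89 kDa) by Western blot of same samples.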

Series [10] concerns BT-549. Kind of series: Inhibition of PI3 kinase in human BT549 cells exposed to 10 uM compound pre-incubated in absence of PSA for 6 hrs assessed as reduction of p-Akt T308 levels after 30 mins by Western blotting. In kind it is cell-based. The method, boiled down: (§5)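 Compound pre-incubated 6 h at 37 °C in 50 mM Tris-HCl, 0.1 M NaCl, pH 7.8 with purified active human semen PSA (0–104 ng/mL), then added to BT-549 cells for 30 min, DMSO control; p-Akt T308 Western blot, three independent experiments.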

The test system of a further series is U-87. Briefly: Inhibition of PI3 kinase in human U-87 cells assessed as reduction of p-Akt T308 level after 3 hrs by Western blotting. It counts as cell-based. The method, boiled down:
as §2

Series [11] concerns BT-549. Kind of series: Inhibition of PI3 kinase in human BT549 cells exposed to C4-2 cells conditioned medium pre-incubated with compound for 6 hrs assessed as reduction of p-Akt T308 level by Western blotting. In kind it is cell-based. Put shortly:
as §3

Series [12] has as its system BT-549. Kind of series: Inhibition of PI3 kinase in human BT549 cells exposed to 10 uM compound pre-incubated with 0.5 to 10^4 ng/mL PSA for 6 hrs assessed as reduction of p-Akt T308 levels after 30 mins by Western blotting. In kind it is cell-based. Put shortly: as §5
The subject of series [13] is LNCaP C4-2. Briefly: Induction of apoptosis in human C4-2 cells expressing Luc-BAD assessed as increase in cleavage of PARP at 3 to 50 uM after 6 hrs by Western blotting. In kind it is functional, cell-based. The method, boiled down:
as §4

Series [14] relates to C4-2. Briefly: Inhibition of PI3 kinase in human C4-2 cells expressing Luc-BAD assessed as reduction of p-Akt T308 level after 3 hrs by Western blotting. In kind it is cell-based. Put shortly:
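Serum-free C4-2LucBAD cells (18 h starvation, RPMI 1640 base) dosed over a concentration range for 3 h, PBS control; p-Akt T308 immunoblot of lysates.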

Series [15] in a line: Prodrug activation in medium conditioned with human BT549 cells assessed as concentration of 4-(2-morpholino-4-oxo-4H-chromen-8-yl) benzyl-2-amino-4-methylpentanoate at 30 uM from 30 mins to 6 hrs by LC-ESI-MS analysis. It counts as cell-based. Particulars: bt-549, 30 µM. Put shortly: as §1
Series [16] relates to BT-549. Briefly: Inhibition of PI3 kinase in human BT549 cells assessed as reduction of p-Akt T308 level at 30 uM after 30 mins to 6 hrs by Western blotting. In kind it is cell-based. The method, boiled down:
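Serum-free BT-549 cells (RPMI 1640, 10% FBS, insulin during growth) exposed from 30 min to 6 h, PBS control; p-Akt T308 Western blot of cleared lysates, representative of three independent experiments.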

Series [17] deals with BT-549. Kind of series: Inhibition of PI3 kinase in human BT549 cells assessed as reduction of p-Akt T308 level after 3 hrs by Western blotting. In kind it is cell-based. Put shortly: as §2

Turning to `CC(C)C[C@H](N)C(=O)OCc1ccc(-c2cccc3c(=O)cc(N4CCOCC4)oc23)cc1`, the inhibition entry in the series on C4-2 [1] and in the series on BT-549 [4] was “Dose-dependent effect” each time. Also, the inhibition entry in the series on BT-549 [2] and with C4-2 [3] was “Active” each time.

Regarding `CC(C)C[C@H](NC(=O)[C@H](CCCCN)NC(=O)[C@H](CO)NC(=O)[C@H](CO)NC(=O)[C@H](Cc1cnc[nH]1)NC(=O)[C@H](CCC(=O)O)NC(=O)[C@H](CC(C)C)NC(=O)N1CCOCC1)C(=O)N[C@@H](CCC(N)=O)C(=O)N[C@@H](CC(C)C)C(=O)OCc1ccc(-c2cccc3c(=O)cc(N4CCOCC4)oc23)cc1` ({Morpholide-CO}-LEHSSKLQL-X1), the inhibition entry in the series with C4-2 [5] was “Dose-dependent effect”; with C4-2 [6] it was “tde”; with LNCaP, “Dose-dependent effect”; in the series on C4-2 [14], “Dose-dependent effect”. In addition, the figures for the Drug metabolism entry in series [7] and in [15] were “Active” and “Not Active”, respectively. Moreover, the inhibition entry in the series with BT-549 [8], in the series on BT-549 [10], in the series on U-87, in the series with BT-549 [16] and with BT-549 [17] was “inactive” each time. The outcome with LNCaP C4-2 [9] and in the series on LNCaP C4-2 [13] was Active. Moreover, the inhibition entry with BT-549 [11] and in the series with BT-549 [12] was “Active” each time.
